High-throughput results: PubChem BioAssay, Johns Hopkins Ion Channel Center
Hits are enriched below; roughly 3.5% of the tested compounds scored in any of these assays.
MrgX1 antag – antagonists of human MrgX1 receptor, primary screen, HEK293 cells, Fluo-4 calcium flux; AID 588676, 2011; Mas-related G-protein coupled receptor member X1 (Homo sapiens), Q96LB2; 310,000 tested, 1.3% active; B-score at 10 µM; BAM8-22 antagonism; hits give low values;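 active = calcium-response B-score plate-corrected more than 3 library SD below zero, starting fluorescence within 5 deviations, no agonist response on first addition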;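 note: peak minus trough fluorescence over baseline after final BAM8-22 challenge near maximal dose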
Target sequence (Q96LB2 whole entry, looked up): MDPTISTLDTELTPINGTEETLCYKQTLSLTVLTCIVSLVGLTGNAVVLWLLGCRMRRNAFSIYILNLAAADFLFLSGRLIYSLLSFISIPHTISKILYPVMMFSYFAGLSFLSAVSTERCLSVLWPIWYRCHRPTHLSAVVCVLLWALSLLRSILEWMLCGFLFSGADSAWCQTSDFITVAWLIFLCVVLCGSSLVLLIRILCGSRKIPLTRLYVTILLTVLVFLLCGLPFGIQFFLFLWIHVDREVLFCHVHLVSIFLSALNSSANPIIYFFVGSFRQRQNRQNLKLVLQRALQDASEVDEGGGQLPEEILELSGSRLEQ
RGS4 block – RGS4 inhibitors, primary screen, cell-based, HEK293 M3R inducible RGS4, calcium flux. 310,000 tested, 0.45% active. AID 463165, 2010. B-score at 10 µM. Regulator of G-protein signaling 4 (Homo sapiens), P49798. Fluo-4 calcium flux; hits give high values; triggered by carbachol at its EC20;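 active = B-score, a plate-corrected calcium signal, over three deviations above library mean, with baseline fluorescence within five deviations of library mean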;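 note: RGS4 expression induced by doxycycline in cells with stable M3 receptor; B-score is computed from the integrated fluorescence ratio over baseline after carbachol; higher B-score means a larger calcium signal and so more RGS4 inhibition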
Target sequence (P49798 whole entry, looked up): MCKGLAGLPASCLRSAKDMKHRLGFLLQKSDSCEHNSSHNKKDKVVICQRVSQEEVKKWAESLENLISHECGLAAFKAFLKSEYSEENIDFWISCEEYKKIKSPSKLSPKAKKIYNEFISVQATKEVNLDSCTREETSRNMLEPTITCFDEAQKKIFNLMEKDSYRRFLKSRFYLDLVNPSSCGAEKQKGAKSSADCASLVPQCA
RGS4 pot – RGS4 potentiators or activators, primary screen, cell-based, HEK293 M3R inducible RGS4, calcium flux; AID 463111, 2010; carbachol calcium flux Fluo4; hits give low values; 310,000 tested, 0.92% active; B-score at 10 µM;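 active = B-score of the integrated calcium signal more than 4 SD below the library mean, with starting fluorescence not abnormally high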;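 note: negative B-score means reduced calcium response which marks RGS4 activation or potentiation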
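Material: M3R-expressing HEK293 line, RGS4 induced by doxycycline | Schedule: Overnight RGS4 induction, 30 min dye load 37 °C, 20 min compound RT | Measured by: Fluo4 fluorescence kinetic imaging of calcium | Read-out: Integrated calcium ratio converted to B score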
MrgX1 allo act – positive allosteric modulators of MrgX1, primary screen, HEK293 cells, Fluo-4 calcium flux; FDSS; hits give high values; B-score at 10 µM; 310,000 tested, 0.63% active;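 active = plate-corrected calcium response at least 3 library SD above typical, normal starting fluorescence, not activating the receptor alone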;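 note: compound read alongside a low EC10 to EC30 dose of BAM8-22 agonist; peak minus trough fluorescence over baseline measured at the second addition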
MrgX1 agonist – agonists of human MrgX1 receptor, primary screen, HEK293 cells, Fluo-4 calcium flux | Mas-related G-protein coupled receptor member X1 (Homo sapiens), Q96LB2 | Fluo-4 calcium fluorescence, agonist mode; hits give high values | B-score at 10 µM | 310,000 tested, 0.44% active;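 active = calcium response B-score plate-corrected fluorescence ratio at least 3 library SD, with starting fluorescence B-score inside 5 SD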
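Material: MrgX1-expressing HEK293 cells; input: 15,000 cells per well; doses: test compound given as first of three sequential additions; schedule: overnight plating before 1 h dye loading; technique: Fluo-4 NW calcium-flux fluorescence, kinetic read; evaluation: baseline-normalised fluorescence change ratio, B-scored; control set: plate-wise positive and negative controls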
* = called active by the depositor; i = inactive; / = not tested or not shown.

SMILES	MrgX1 antag	RGS4 block	RGS4 pot	MrgX1 allo act	MrgX1 agonist
CN=c1scc(C)n1/N=C/c1ccc(O)c(O)c1O	i	i	i	i	i
Cc1ccc(C)c(N(C(=O)c2snc(C(N)=O)c2N)C(C(=O)NCC2CCCO2)c2cccs2)c1 (stereo unspecified)	i	i	i	i	i
CC(C)OP(=O)(c1ccc(N(C)C)cc1)C(O)c1ccc(N(C)C)cc1 (stereo unspecified)	i	i	i	i	i
CCOc1ccccc1Nc1nnc(SCc2nnc(-c3cc(OC)c(OC)c(OC)c3)o2)s1	-6.19*	i	i	i	i
COCCn1c(C)cc(C2=NNC(=Nc3ccccc3)SC2)c1C	i	i	i	i	i
CCOc1c(C=C(C#N)C#N)c2ccccc2n1CC	-5.39*	i	i	i	i
c1cnc(N2CCN(c3nc4ccccc4n4cnnc34)CC2)nc1	i	i	i	i	i
Cc1ccc([N+](=O)[O-])cc1S(=O)(=O)n1ccnc1C	i	i	i	i	i
O=C(CCC1CCCCC1)NCCN1C2=NC[C@H](Cc3ccccc3)N2C[C@H]1Cc1ccc(O)cc1	i	i	-7.96*	i	i
CC(NC(=O)Cn1cc(C(F)(F)F)ccc1=O)c1ccc(F)cc1 (stereo unspecified)	i	i	i	6.91*	i
O=[N+]([O-])c1ccc(N2CCN(S(=O)(=O)c3ccc(Cl)c(Cl)c3)CC2)cc1NCCN1CCOCC1	i	i	i	i	i
COC(=O)c1cn(C(=O)c2cccc(C)c2)c2ccccc12	i	i	i	i	i
O=C(CCl)c1ccc2c(c1)CCN2C(=O)C1CC1	i	7.12*	i	i	33*
COc1ccc(/C=C2\SC(=S)N(NS(=O)(=O)c3ccccc3)C2=O)c(OC)c1	-8.67*	i	-7.46*	i	i
CCOC(=O)C1=C(C)N=c2s/c(=C\c3ccc(C(=O)O)cc3)c(=O)n2C1c1ccc(F)cc1 (stereo unspecified)	-4.81*	i	-7.41*	i	i
COc1ccccc1NC(=O)c1cc2ccccc2o/c1=N\O	i	10.7*	i	i	i
Cc1csc(CN(C)C(=O)C2CCC(=O)N(CCN(C)C)C2)n1 (stereo unspecified)	i	i	i	i	i
Cc1ccc(C(CNS(=O)(=O)c2ccc(C)cc2)N2CCN(C)CC2)cc1 (stereo unspecified)	i	i	i	i	i
Cc1ccc(-c2nc(CN(C)Cc3cccc4cnccc34)c(C)o2)s1	i	i	i	i	27.8*
Cc1ccc2c(CN(C)Cc3cccc(Cl)c3)cc(=O)oc2c1C	i	i	i	i	i
O=C(NC(C(=O)N/N=C/c1ccncc1)c1n[nH]c(=O)c2ccccc12)c1ccccc1 (stereo unspecified)	i	i	i	i	i
COCCn1c(SCc2cccc([N+](=O)[O-])c2)nc2ccccc2c1=O	i	i	i	i	i
COCCCn1c(SCC(=O)OC2CCCCC2)nnc1-c1cccs1	-5.84*	i	i	i	i
CNc1ccc(Br)cc(C(=O)/C=C/c2cc(OC)ccc2OC)c1=O	i	i	i	i	i
N#Cc1cc([N+](=O)[O-])ccc1NC(=O)COC(=O)C12CC3CC(CC(C3)C1)C2	i	i	i	i	i
SMILES	MrgX1 antag	RGS4 block	RGS4 pot	MrgX1 allo act	MrgX1 agonist
CN1CCCN(C(=O)c2cc(-c3cccc4ccccc34)nc3ccccc23)CC1	i	i	i	i	34.6*
CN(Cc1ccc(F)cc1)C(=O)c1sccc1-c1ccccc1	i	i	-7.19*	i	i
O=C(O)CCN1CCc2ccccc2C1c1ccncc1 (stereo unspecified)	i	i	i	i	i
COc1cccc(N(CC(=O)NCCSCc2ccco2)S(=O)(=O)c2ccccc2)c1	i	i	i	7.16*	i
O=C(NCc1ccc(Cl)cc1)C1CCN(S(=O)(=O)c2cc([N+](=O)[O-])ccc2Cl)CC1	i	i	i	i	i
Cc1ccc(S(=O)(=O)N/N=C/c2cccc3c2OCCO3)cc1	i	i	i	i	i
CC(=O)c1ccc(S(=O)(=O)Nc2ccc(-n3c(C)nc4ccccc4c3=O)cc2)cc1	i	i	i	i	i
O=C(C1=COCCO1)N1CCN(S(=O)(=O)c2cccc(Cl)c2Cl)CC1	-5.65*	i	i	i	i
CCN(CC)CCNC(=O)CCc1c(C)nc2c(c(C)nn2-c2ccc(C)c(C)c2)c1C	i	i	-7.05*	i	i
O=C(CCn1c(=O)c2cccn2c2cccnc21)N1CCN(c2cccc(Cl)c2)CC1	i	i	i	i	i
COc1cc(C(=O)NCCOc2cc(C)ccc2C(C)C)cc(OC)c1OC	-4.72*	i	i	i	i
CCCCCCN(C(=O)CCCCCN1C(=O)NC(c2ccc(-c3ccccc3)cc2)C(C(=O)OCc2ccccc2)=C1C)C(C(=O)NCCCC)c1ccccc1 (stereo unspecified)	/	i	i	/	/
CCCCCCN1C=CC(=C/C=C(\C#N)C(=O)OCC)C=C1	i	i	i	i	64.2*
Cc1cccc(C)c1OCC(=O)Nc1ccccc1N1CCCCC1	i	i	i	7.36*	i
O=C(N/N=C/c1ccccn1)c1[nH]c2ccc([N+](=O)[O-])cc2c1-c1ccccc1	-5.14*	i	i	i	i
COc1ccc(S(=O)(=O)N2CCCC(C(=O)N3CCOCC3)C2)cc1C (stereo unspecified)	i	i	i	i	i
CN1C(=O)CC(N2CCC(C(N)=O)CC2)C1=O (stereo unspecified)	i	i	i	i	i
CCC1CCC(C(=O)NC(CCSC)C(=O)NCCc2ccc(S(N)(=O)=O)cc2)CC1 (stereo unspecified)	i	i	i	i	i
